In ChEMBL document CHEMBL1144717, “1-(2-Carboxyindol-5-yloxy)propan-2-ones as inhibitors of human cytosolic phospholipase A2alpha: synthesis, biological activity, metabolic stability, and solubility” (Bioorg Med Chem, 2008):
Converted amounts (≈) assume the structure as drawn. The source made the active and inactive calls. The calls are words filed in the database; no cut-off is given here.

What was measured:
[1] = target: T1, Cytosolic phospholipase A2 (Homo sapiens, UniProt P47712); experiment: Inhibition of human platelet cPLA2-alpha activity
T1 sequence (P47712 whole entry): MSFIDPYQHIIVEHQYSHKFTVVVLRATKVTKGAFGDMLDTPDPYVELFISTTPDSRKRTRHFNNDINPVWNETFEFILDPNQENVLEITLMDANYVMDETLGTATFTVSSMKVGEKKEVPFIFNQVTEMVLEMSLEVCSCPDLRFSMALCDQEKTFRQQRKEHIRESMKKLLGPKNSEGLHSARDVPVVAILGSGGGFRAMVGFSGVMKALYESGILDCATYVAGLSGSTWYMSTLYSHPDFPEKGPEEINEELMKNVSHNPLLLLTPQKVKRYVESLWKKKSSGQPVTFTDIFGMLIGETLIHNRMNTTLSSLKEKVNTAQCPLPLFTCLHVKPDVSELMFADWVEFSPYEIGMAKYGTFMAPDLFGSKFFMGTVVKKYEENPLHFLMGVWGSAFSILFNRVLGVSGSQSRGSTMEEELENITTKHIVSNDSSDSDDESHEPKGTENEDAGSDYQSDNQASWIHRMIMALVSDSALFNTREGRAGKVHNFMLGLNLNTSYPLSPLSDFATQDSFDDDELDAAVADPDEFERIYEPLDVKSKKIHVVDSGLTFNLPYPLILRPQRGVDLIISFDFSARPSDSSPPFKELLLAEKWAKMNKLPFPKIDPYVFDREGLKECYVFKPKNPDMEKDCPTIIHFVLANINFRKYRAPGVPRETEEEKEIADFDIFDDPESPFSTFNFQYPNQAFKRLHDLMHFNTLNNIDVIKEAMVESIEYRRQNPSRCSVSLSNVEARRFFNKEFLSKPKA
In short: (§1)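 cPLA₂α isolated from human platelets. Incubated 60 min. Arachidonic acid released, with and without compound, measured by RP-HPLC with UV 200 nm after SPE cleanup, using an internal standard. Values are means of at least two independent determinations.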

[2] = target: T1, Cytosolic phospholipase A2; experiment: Inhibition of cPLA2-alpha in TPA-stimulated intact human platelets assessed as liberation of arachidonic acid after 60 mins
In short: (§2)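 Human platelets from buffy coat, washed in PBS/EDTA and resuspended in PBS (0.1 M, pH 7.4) at about 10⁸ cells/mL. Preincubated 5 min at 37 °C with ETYA (final 10 µM) and compound in DMSO, then CaCl₂ added for a further 5 min. Stimulated with TPA (final 2 µM) for 60 min at 37 °C. Released arachidonic acid quantified by SPE then RP-HPLC, UV 200 nm, against an internal standard.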

[3] = Solubility in sodium phosphate buffer at pH 7.4; type: physicochemical
In short: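 Supernatant diluted with acetonitrile and phosphoric acid, then quantified by RP-HPLC at 240 nm against a calibration curve. Mean ± SD, n = 3 (n = 2 for values <1 µg/mL).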

[4] = Metabolic stability in rat liver microsomes at 20 uM after 30 mins in presence of NADPH by reverse phased HPLC relative to control; type: ADME, Microsome; details: read-out: Stability
In short: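 Rat liver microsomes at 5.7 mg protein/mL in PBS (0.1 M, pH 7.4); compound final 20 µM from DMSO. Preincubated 5 min at 37 °C, then started with NADPH (12 mM) and MgCl₂ (5 mM) solution. Stopped after 30 min with acetonitrile. Parent ketone peak measured by RP-HPLC at 240 nm and compared with an NADPH-free incubation. Mean of at least two independent determinations.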

[5] = target: T2, Cytosolic phospholipase A2 (Homo sapiens) (UniProt P47712); experiment: Inhibition of human platelet cPLA2-alpha activity at 10 uM; in short: as §1
T2 sequence (whole entry): T1 sequence (P47712 whole entry)

[6] = target: T2, Cytosolic phospholipase A2 (Homo sapiens); experiment: Inhibition of cPLA2-alpha in TPA-stimulated intact human platelets assessed as liberation of arachidonic acid at 10 um after 60 mins; in short: as §2

SMILES | IC50 [1] [nM] | IC50 [2] [nM] | solubility [3] [µg/mL] | remaining at 0.5 h, 20 µM [4] [%] | inhibition [5] [%] | Activity [6] | Activity [5]
CCCCCCCCc1ccc(OCC(=O)COc2ccc3c(c2)cc(C(=O)O)n3Cc2ccccc2)cc1 | 10000 |  | < 1 | < 5 |  |  | 
CCCCCCCCc1ccc(OCC(=O)COc2ccc3[nH]c(C(=O)O)cc3c2)cc1 | 3300 |  | 8.4 (≈ 19.2 µM) | < 5 |  |  | 
CCCCCCCCc1ccc(OCC(O)COc2ccc3c(c2)cc(C(=O)O)n3CC(=O)O)cc1 (stereo not given) |  |  |  |  |  | inactive | inactive
CCCCCCCCc1ccc(OCC(=O)COc2ccc3c(c2)cc(C(=O)O)n3CC(=O)O)cc1 | 300 | 1300 | 8.1 (≈ 16.3 µM) | 18 |  |  | 
CCCCCCCCc1ccc(OCC(=O)COc2ccc3c(c2)cc(C(=O)O)n3Cc2ccc(C(=O)O)cc2)cc1 | 1500 |  | 13 (≈ 22.7 µM) | 15 |  |  | 
CCCCCCCCc1ccc(OCC(O)COc2ccc3c(c2)cc(C(=O)O)n3C)cc1 (stereo not given) |  |  |  |  |  | inactive | inactive

Next, values leading:

IC50 [1] [nM] | IC50 [2] [nM] | solubility [3] [µg/mL] | remaining at 0.5 h, 20 µM [4] [%] | inhibition [5] [%] | Activity [6] | Activity [5] | SMILES
1200 | 600 | < 1 | < 5 |  |  |  | CCCCCCCCc1ccc(OCC(=O)COc2ccc3c(c2)cc(C(=O)O)n3C)cc1
> 10000 |  | < 1 | < 5 | 42 |  |  | CCCCCCCCc1ccc(OCC(=O)COc2ccc3c(c2)cc(C(=O)O)n3CCCCCC)cc1
600 | 500 | 17 (≈ 30.8 µM) | < 5 |  |  |  | CCCCCCCCc1ccc(OCC(=O)COc2ccc3c(c2)cc(C(=O)O)n3CCCCCC(=O)O)cc1
2100 |  | < 1 | < 5 |  |  |  | CCCCCCCCc1ccc(OCC(=O)COc2ccc3c(c2)cc(C(=O)O)n3CCC)cc1
400 | 300 | 30 (≈ 57.3 µM) | < 5 |  |  |  | CCCCCCCCc1ccc(OCC(=O)COc2ccc3c(c2)cc(C(=O)O)n3CCCC(=O)O)cc1
> 10000 |  | 46 (≈ 90.4 µM) | 9 | 32 |  |  | CCCCCCCCc1ccc(OCC(=O)COc2ccc3c(c2)cc(C(=O)O)n3CCN(C)C)cc1
